Measured values pooled from the literature.
Lines come from different studies, so protocols differ.
Target: 5-hydroxytryptamine receptor 7 (HTR7, Homo sapiens, UniProt P34969)
Concentration: 10 µM

COc1cc(NC(C)=O)c(Cl)cc1C(=O)Nc1nccs1
inhibition (ligand displacement; radioligand): -7.7%

CC(C)(C)OC(=O)N1CCCC1CNC1CCC(c2cc(F)ccc2F)(S(=O)(=O)c2ccc(Cl)cc2)CC1 (stereo not drawn)
inhibition (cell-free assay): 70.7%

N#Cc1cc(Cn2c(N3CCCC3)nc3ccccc32)ccc1F
inhibition (ligand displacement): -11.2%

COc1cc2c3c(c1OC)-c1cc4c(cc1CC3N(C)CC2)OCO4 (racemic)
inhibition (ligand displacement; radioligand): 96.7%

C[C@@H](c1cccc(C#N)c1)n1cc(Cl)cc(C(N)=O)c1=N
inhibition (ligand displacement): 4.17%

COc1cc2c3c(c1OC)-c1cc4c(cc1CC3N(C)CC2c1ccccc1)OCO4 (stereo not drawn)
inhibition (ligand displacement; radioligand): < 50%

CCN(CC)c1ccc(C2Nc3ccc(C(=O)c4ccccc4)cc3NC3=C2C(=O)CC(C)(C)C3)cc1 (stereo not drawn)
inhibition (ligand displacement; radioligand): 4%

Oc1cccc(Nc2nc(-c3ccc(F)cc3F)cs2)c1
inhibition (ligand displacement; radioligand): -31.9%

CCCNc1nc2ccccc2n1Cc1ccc(Cl)cc1
inhibition (ligand displacement): 13.5%
